C2C12 statin: suppressors of statin myotoxicity in C2C12 myotubes, primary screen, cell-based, single point, plate reader; C2C12 myotubes + simvastatin, ATP luminescence, 48 h; scaled: DMSO 0, geranylgeraniol control 100; rescue of ATP level, % at 7.49 µM; hit rate 0.78% among 330,000; AID 602340, 2012;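 active = mean ATP rescue above about 67%, or every replicate alone reaching that limit, limit read from the data, passing the limit was not always enough; inconclusive = no clear call, values can overlap the other calls; inactive = mean under the limit and some replicate under it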;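 also: myotubes were challenged with 10 µM simvastatin during compound exposure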
DENV2 CPE: inhibitors of DENV2 cytopathic effect, primary screen, cell-based, plate reader, single concentration; DENV2-infected cells, cytopathic effect rescue; hit rate 1.7% among 350,000; AID 651640, 2012; CPE inhibition, % at 9.99 µM; in the data active = CPE inhibition above about 20%, passing the limit was not always enough; inconclusive = no clear call, values can overlap the other calls; tested in BHK-21 cells;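 also: 0% = median of neutral control wells and 100% = median of positive control wells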
E-sel inducer: E-selectin induction in HUVECs, primary screen, imaging, HUVEC, immunofluorescence imaging, single point; P16581; normalized: neutral wells 0, TNF-alpha wells 100; activation, % at 7.58 µM; hit rate 0.37% among 260,000; AID 686992, 2013;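 active = mean E-selectin-positive cell signal at least 10% of the positive control, reached in at least 60% of replicates, without over 20% cell loss; inconclusive = no rule given, readout overlaps actives, possibly toxicity-flagged; inactive = the rest, including those meeting only one limit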
Target sequence (P16581 whole entry, looked up): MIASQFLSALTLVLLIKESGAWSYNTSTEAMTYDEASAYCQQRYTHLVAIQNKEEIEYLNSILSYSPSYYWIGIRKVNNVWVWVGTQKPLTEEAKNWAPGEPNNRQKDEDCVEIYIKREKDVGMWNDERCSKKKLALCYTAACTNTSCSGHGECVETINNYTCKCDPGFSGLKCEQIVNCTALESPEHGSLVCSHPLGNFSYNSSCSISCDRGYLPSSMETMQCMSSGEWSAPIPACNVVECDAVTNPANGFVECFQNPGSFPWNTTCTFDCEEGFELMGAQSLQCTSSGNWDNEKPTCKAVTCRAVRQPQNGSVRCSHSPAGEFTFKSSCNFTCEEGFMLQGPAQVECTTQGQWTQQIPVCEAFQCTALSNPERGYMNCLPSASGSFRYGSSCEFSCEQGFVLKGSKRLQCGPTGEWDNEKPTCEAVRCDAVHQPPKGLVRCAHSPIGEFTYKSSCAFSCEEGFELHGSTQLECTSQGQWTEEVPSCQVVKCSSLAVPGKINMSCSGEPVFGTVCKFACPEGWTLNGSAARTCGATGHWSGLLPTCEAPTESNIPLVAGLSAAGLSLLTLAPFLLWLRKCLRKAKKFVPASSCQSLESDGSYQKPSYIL
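Read-out basis: % PE-positive cells; Test system: HUVEC primary endothelial cells; Technique: immunofluorescence imaging; Dosing: single-point compound dose.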
XiGFP reactiv: activators of inactive X chromosome reactivation, primary screen, imaging, XiGFP fibroblasts, GFP high-content imaging, set 2. XiGFP mouse fibroblasts, % GFP-positive cells imaging, 3 d; cells co-treated with 5-aza-dC sensitizer; scaled so ellipticine positive control = 100%. activation, % at 7.58 µM. hit rate 0.055% among 360,000;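 active = mean normalized replicate activation at least 10% and every replicate at or above 10%; inconclusive = only one of the two criteria met; inactive = mean below 10% and not all replicates reach 10%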;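 also: 0% = median of on-plate neutral control wells and 100% = ellipticine 6 µM median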
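System: SV40-immortalized XiGFP fibroblast cells, line 68-5-11 / Incubation: 3-day compound exposure, then 15 min fixation at room temperature / Compound: single concentration per compound, delivered by pin transfer / Buffer or medium: DMEM plus 5-aza-dC sensitizer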
FGF22 binding: binders of human FGF22 protein, primary screen, FGF22 synaptogenesis inhibitor project, biophysical, thermal shift, single point; Fibroblast growth factor 22 (Homo sapiens), Q9HCT0; recombinant FGF22 thermal shift, SYPRO orange fluorescence; percent of sucrose octasulfate shift, DMSO zero; activity (Tm shift, normalised), % at 9.99 µM; hit rate 1.5% among 340,000;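 active = mean Tm shift, scaled 0 neutral to 100 positive control, at about 1.3% or above, every replicate too, limit read from the data; inconclusive = no clear call, values can overlap the other calls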
PglD DTNB: C. jejuni PglD acetyltransferase inhibitors, primary screen, biochemical, DTNB colorimetric, single point; UDP-N-acetylbacillosamine N-acetyltransferase PglD (Campylobacter jejuni); purified PglD enzyme, DTNB colorimetric CoA detection; inhibition, % at 12.5 µM; hit rate 0.098% among 360,000; AID 602405, 2012; in the data active = inhibition above about 16%, passing the limit was not always enough; inconclusive = no clear call, values can overlap the other calls
Numbers without * were called inactive; ? = inconclusive; . = not tested or not shown; ! = not confirmed by another sample. Most compounds without a hit are left out; they make up all but 3.3% or so of the library.

SMILES	C2C12 statin	DENV2 CPE	E-sel inducer	XiGFP reactiv	FGF22 binding	PglD DTNB
COc1ccc(Nc2nnc(-c3ccccc3)c3ccccc23)cc1C(=O)N1CCCCC1	12.4	-1.7	.	0.0	43.0*	-2.1
O=C(O)CC(NC(=O)COc1ccccc1)c1cccc([N+](=O)[O-])c1 (stereo not given)	.	5.6	.	0.0	0.1	0.6
CC(C)CC#Cc1cnc2c(c1)C(=O)N([C@H](C)CO)C[C@H](C)[C@H](CN(C)Cc1ccccc1C(=O)O)O2	8.1	2.6	-0.4	-0.2	-0.2	-1.2
Cc1ccc(S(=O)(=O)N(C)C[C@@H]2OCCCC[C@@H](C)Oc3ccc(NS(=O)(=O)c4c(C)noc4C)cc3C(=O)N([C@H](C)CO)C[C@H]2C)cc1	.	61.7*	.	-0.1	-0.6	-1.2
C[C@@H]1CCCCO[C@H](CN(C)Cc2ccncc2)[C@@H](C)CN([C@H](C)CO)C(=O)c2cc(NS(=O)(=O)c3ccccc3)ccc2O1	.	21.3*	.	0.1	0.6	2.1
Cc1cc2cc(CNC(=O)c3cccc([N+](=O)[O-])c3)ccc2n1C	0.3	?	3.4	-0.1	0.1	-6.0
COC(=O)c1ccc(NC(=O)C2CCCN(S(C)(=O)=O)C2)cc1 (stereo not given)	-3.8	3.8	.	0.2	42.9*	-1.6
O=C(Nc1nc(-c2ccc(S(=O)(=O)N3CCOCC3)cc2)cs1)c1ccccc1	0.1	0.2	0.1	0.3	43.8*	.
COc1ccccc1C#Cc1cnc2c(c1)C(=O)N([C@H](C)CO)C[C@@H](C)[C@H](CN(C)C(=O)CC1CC1)O2	0.7	-11.6	-0.1	0.0	-0.2	-2.6
CS(=O)(=O)N(CC(=O)Nc1ccccc1C(=O)N1CCCC1)c1ccc2c(c1)OCO2	.	-3.5	0.4	-0.1	43.4*	.
C[C@@H]1CCCCO[C@@H](CN(C)C)[C@H](C)CN([C@H](C)CO)C(=O)c2cc(NC(=O)Nc3cccc4ccccc34)ccc2O1	31.4	-14.7	0.1	0.6	0.0	-4.1
C[C@H](CO)N1C[C@H](C)[C@H](CN(C)CC2CCCCC2)OCCCC[C@H](C)Oc2ccc(NC(=O)Nc3cccc4ccccc34)cc2C1=O	.	-1.9	1.1	-0.8	0.4	6.8
Cc1cccc(NC(=O)Nc2ccc3c(c2)C(=O)N(C)[C@@H]2CC[C@@H](CC(=O)O)O[C@H]2CO3)c1	0.2	71.9*	0.3	0.0	0.0	-2.1
Cn1ncc(Cl)c1C(=O)N1CCN(c2ccc(F)cc2)CC1	3.4	50.1*	0.0	1.0	-0.2	-0.9
CCOC(=O)C(NC(=O)c1cccc(Cl)c1)(OCc1ccccc1)C(F)(F)F (stereo not given)	.	7.7	-1.7	0.0	33.0*	-1.4
CC(C)NC(=O)N(C)C[C@H]1Oc2ccc(NC(=O)CCC(F)(F)F)cc2C(=O)N([C@H](C)CO)C[C@H]1C	-5.1	71.5*	-0.9	-0.8	0.1	-3.1
C/C(N)=C(/C#N)C(=O)CSc1ccccc1F	.	5.7	.	0.0	-0.1	.
COc1cccc(C2=NN(C(=O)c3ccco3)C(O)(C(F)(F)F)C2)c1 (stereo not given)	-5.0	18.4	-0.5	0.0	0.2	-1.2
C=CCN1C(=O)C(CC(=O)Nc2ccccc2)N(Cc2ccccn2)C1=S (stereo not given)	12.5	3.5	0.2	0.1	43.7*	-0.7
Cc1ccccc1CSc1ccc(-c2ccc3c(c2)OCO3)nn1	.	51.6*	.	0.0	-0.1	2.0
Cc1n[nH]c(=O)c2c(NC(=O)CSc3nnc(C4CC4)n3C)oc(C)c12	.	39.1*	.	0.0	-0.3	.
Cc1oc(C(C)(C)C)cc1C(=O)Nc1cccc(/C=C\C(=O)O)c1	.	.	.	0.4	.	.
Cc1noc(C)c1S(=O)(=O)Nc1ccc2c(c1)CC(=O)N([C@@H](C)CO)C[C@H](C)[C@H](CN(C)S(=O)(=O)c1c(C)noc1C)O2	17.6	13.5	0.1	-0.9	-0.5	2.5
O=C1/C(=C/c2ccccn2)COc2ccccc21	.	7.3	.	0.3	0.3	.
O=C(CSc1n[nH]c(-c2ccccc2)n1)NCc1cccc(C(=O)O)c1	-4.4	0.0	.	0.3	42.9*	.
SMILES	C2C12 statin	DENV2 CPE	E-sel inducer	XiGFP reactiv	FGF22 binding	PglD DTNB
Cc1[nH]nc2c1C1(C(=O)N(Cc3ccc(Cl)cc3)c3ccccc31)C(C#N)=C(N)O2 (stereo not given)	104.9*	.	.	.	.	-0.9
COc1ccc(NC(=O)Nc2ccc3c(c2)C(=O)N([C@H](C)CO)C[C@@H](C)[C@@H](CN(C)CC2CCCCC2)O3)cc1	7.8	4.7	-13.2	0.0	-0.6	4.1
Cn1c(=O)n2n(c1=O)[C@H](C1CC1)C=C1CN3[C@@H]([C@H](Cc4ccccc4)OC(=O)[C@@H]3Cc3ccccc3)[C@@H]12	.	-1.4	.	.	0.5	.
Cc1cc(NC(=S)NC(=O)CC(C)C)ccc1Br	-90.7	8.3	.	.	35.2*	0.9
Cc1cc(=O)[nH]c(SCC2(O)C3CC4CC(C3)CC2C4)n1 (stereo not given)	113.1*	.	.	.	.	-2.2
CCCC#Cc1cnc2c(c1)C(=O)N([C@H](C)CO)C[C@H](C)[C@H](CN(C)S(C)(=O)=O)O2	11.7	-6.4	-0.5	-0.1	-0.2	-1.5
Cn1c(CC(=O)NCCO)c(Sc2ccccc2)c2ccccc21	.	.	1.5	0.0	.	-4.4
C[C@H](CO)N1C[C@H](C)[C@H](CN(C)C(=O)CCCN(C)C)OCCCC[C@H](C)Oc2ccc(NC(=O)Cc3ccccc3)cc2C1=O	.	98.2*	.	3.4	-0.1	4.7
COc1cccc(NC(=O)C[C@H]2CC[C@H]3[C@H](COc4ccc(NC(=O)C5CCCCC5)cc4C(=O)N3C)O2)c1	5.5	2.5	0.3	0.7	0.0	1.0
COc1cc(C2CC(=O)c3c(O)cc(O)cc3O2)ccc1O (stereo not given)	6.6	-8.1	.	.	0.0	-3.2
CCNc1nc(SCc2ccccc2)nc(N2CCOCC2)n1	98.5*	.	.	.	.	2.4
Cc1noc(C)c1S(=O)(=O)Nc1ccc2c(c1)CC(=O)N([C@H](C)CO)C[C@H](C)[C@@H](CN(C)S(=O)(=O)c1cccs1)O2	0.1	0.0	0.0	-1.0	0.0	0.7
CCC(=O)N(C)C[C@H]1Oc2ncc(Br)cc2C(=O)N([C@@H](C)CO)C[C@@H]1C	-22.0	6.9	72.6*	-0.8	-0.3	-2.5
O=[N+]([O-])c1cccnc1NCc1cccs1	1.0	-1.8	-0.1	0.4	43.3*	-1.0

Bioassay records as filed in PubChem BioAssay.
